CaV13 FRET inh – Primary screen for inhibitors of IQ motif and Ca2+-dependent inactivation inhibitor domain binding in CACNA1D, Förster resonance energy transfer in living cells, …; AID 743397; HEK cells, CFP/YFP FRET ICDI-IQ, plate reader, 10 min; percent FRET-ratio fall versus neutral wells; hit rate 0.098% among 340,000; inhibition, % at 12.3 µM;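 active means mean replicate inhibition of at least 30% and at least 1% of replicates passing that level; inconclusive means only one of the two criteria is met; inactive means neither criterion is met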
Runt-SMMHC FRET – inhibitors of RUNX1 Runt–CBFb-SMMHC binding, primary screen, biochemical, FRET, Cerulean-Runt, Venus-CBFb-SMMHC, uHTS; Cerulean-Runt/Venus-CBFb-SMMHC FRET ratio 530/480, 1 h; inhibition, % at 20 µM; hit rate 0.74% among 220,000; AID 1434, 2008;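 active means mean inhibition across duplicate retests at 20 µM reaching about 50%, limit read from the data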;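 further: inhibitors lower the FRET ratio by blocking Runt binding to CBFb-SMMHC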
Runt-CBFb FRET – inhibitors of RUNX1 Runt–CBFb binding, primary screen, biochemical, FRET, Cerulean-Runt, Venus-CBFb, uHTS; Runt-related transcription factor 1 (Homo sapiens) + Core-binding factor subunit beta …; Cerulean-Runt/Venus-CBFb FRET ratio 530/480, 1 h; inhibition, % at 20 µM; hit rate 0.46% among 220,000;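 active means inhibition over about 50% at 20 µM in the single-dose screen, limit read from the data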
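Buffer or medium: Tris pH 7.5 buffer with BSA. Assay system: Cerulean-labeled Runt domain protein. Amount: each fluorescent fusion protein 100 nM. Read-out basis: loss of energy transfer signal. Incubation: 1 h compound exposure, room temperature. Probe or stimulus: Venus-CBFb binding partner, 100 nM. Detection: FRET, excitation 422 nm, emission at 530 and 480 nm.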
HDAC3 inhib – HDAC3 deacetylase inhibitors, primary screen, biochemical, fluorescence, cell-free homogeneous; AID 2718, 2010; hit rate 0.15% among 320,000; inhibition, % at 8.3 µM; Histone deacetylase 3 (Homo sapiens), O15379; recombinant HDAC3, fluorogenic peptide/trypsin coupled; in the data active means inhibition above about 26%, passing the limit was not always enough; inconclusive means no clear call, values can overlap the other calls
LANA-H2A inh – blockers of LANA interaction with H2A/H2B – biochemical, FP readout, HTS, primary screen. Protein LANA1 (Human herpesvirus 8 type P (isolate GK18)), Q9QR71. cell-free LANA-H2A/H2B peptide, fluorescence polarization. inhibition, % (concentration not given with the values). hit rate 0.6% among 320,000. AID 2629, 2010; in the data active means inhibition mostly above about 10%, no sharp cut-off; inactive means mostly below about 6.7%
RanGTP-Imp inh – inhibitors of RanGTP-importin-beta interaction, primary screen, biochemical, FRET, CFP-Ran, YFP-importin-beta, homogeneous. Ran GTPase (GTP-bound) - importin-beta complex. cell-free CFP-Ran/YFP-importin-beta FRET ratio. inhibition, % (concentration not given with the values). hit rate 1.1% among 300,000;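 active means more than half of the replicate wells show a fall in the fluorescence ratio signal beyond about 16%, limit read from the data, passing the limit was not always enough; inconclusive means exactly half of the replicate wells pass the set limit; inactive means fewer than half of replicates pass the limit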
A number is an active result; – = inactive; ? = inconclusive; · = no result shown; ! = not confirmed by another sample. Hits are enriched below; roughly 1.9% of the tested compounds scored in any of these assays.

SMILES | CaV13 FRET inh | Runt-SMMHC FRET | Runt-CBFb FRET | HDAC3 inhib | LANA-H2A inh | RanGTP-Imp inh
COc1ccc2c3c(cccc13)C(=O)N(O)C2=O | – | – | – | – | – | –
CCOC(=O)c1cc2c(=O)n3cccc(C)c3nc2n(Cc2ccco2)c1=NC(=O)c1ccccc1 | – | · | 93 | – | – | 106
CCNC(=O)C1CC(=O)N(Cc2ccc(F)cc2)C(=Nc2ccc(OC)cc2)S1 (stereo not given) | – | – | – | – | – | –
COc1cc(OC)c(/C=C2\SC(=O)N(CC(=O)Nc3ccccc3F)C2=O)c(OC)c1 | – | · | · | – | – | 46.4
CCOc1ccc(C(=O)OC(C)CN2CCCCC2)cc1 (stereo not given) | – | · | · | – | – | –
COc1cc2ccc(=O)oc2c(O[C@@H]2O[C@H](CO)[C@@H](O)[C@H](O)[C@H]2O)c1O | – | · | · | – | – | 119
COc1ccc(CCN(C)C(=O)c2ccc3c(=O)n4c(nc3c2)CCCCC4)cc1OC | – | · | · | – | – | ·
N#Cc1cc2c(=O)n3ccccc3nc2n(-c2ccc(Cl)cc2)c1=O | – | 90 | – | – | – | ·
Cc1ccccc1Nc1cc2ccccc2c(=O)[nH]1 | · | – | – | – | – | 17
CCOC(=O)c1cc2c(=O)n3ccccc3nc2n(Cc2ccco2)c1=NC(=O)c1ccc(OC)cc1 | – | 86 | 89 | – | – | –
COc1ccc2nc3sc(C(=O)NCc4cccs4)c(N)c3cc2c1 | – | – | – | ? | – | –
CC1CCCCC1NC(=O)CSc1nnc(-c2ccccc2)n1N (stereo not given) | – | – | – | – | – | –
CC(C)(C)C(=O)N1CCCC1C(=O)O (stereo not given) | – | – | – | – | 27.6 | ?
COc1ccc(N2CSC3=C(C#N)C(c4cc(OC)ccc4OC)CC(=O)N3C2)c(OC)c1 (stereo not given) | · | – | – | 42 | – | –
O=c1cc(CN2CCOCC2)c2cc(Cl)c(O)cc2o1 | – | · | · | – | – | 73
CC(=O)[C@@H]1[C@@H]2C(=O)N(c3ccc(F)c(Cl)c3)C(=O)[C@@H]2C2c3ccccc3C=CN21 (stereo not given in full) | · | – | – | – | – | ?
CC1(C)CC(=O)C2=C(C1)Nc1ccccc1NC2 | – | 87.2 | – | – | – | –
C=CC[C@H](CC(=O)N(CCO)Cc1ccccc1)C(=O)NC[C@H](OC(=O)[C@@H](CC=C)Cc1ccc(F)cc1)c1ccccc1 | – | · | · | 28 | – | ·
CCOC(=O)c1cc2c(=O)n3cccc(C)c3nc2n(CC(C)C)c1=NC(=O)c1ccco1 | 43.6 | 88.1 | – | – | – | 163.8
CC1CCCC(C)N1C(=O)Cn1cnc2cc([N+](=O)[O-])ccc2c1=O (stereo not given) | – | – | – | – | – | ?
CC[N+](C)(C)c1cccc(O)c1 | – | – | – | – | 20! | –
CCc1noc(C)c1C(=O)NC1CCCc2c1cnn2-c1ccc(C(C)(C)C)cc1 (stereo not given) | – | · | · | – | – | –
COc1ccc(NC(=O)C(=O)N/N=C(\C)CC(=O)Nc2ccccn2)c(OC)c1 | – | – | – | – | – | –
Cc1cc2cccc(C)c2nc1SCC(=O)NC1CCCCC1 | – | · | · | – | – | –
COc1ccc(S(=O)(=O)N2CCC(C(=O)N[C@H](C(=O)NCc3ccccc3)C(C)C)CC2)cc1 | – | · | · | · | · | ·
SMILES | CaV13 FRET inh | Runt-SMMHC FRET | Runt-CBFb FRET | HDAC3 inhib | LANA-H2A inh | RanGTP-Imp inh
Cc1cccc([N+](=O)[O-])c1C(=O)O | · | · | · | – | 19 | ·
CC(=O)Nc1ccc(C2=NN(c3ccccc3)C(c3ccccc3)C2)cc1 (stereo not given) | – | · | · | – | – | –
Cc1ccc(S[C@@H](CCN2CC[C@H](C)CCC2=O)c2ccccc2)cc1 | – | · | · | – | – | –
O=C1CCCCN1CC(=O)N1CCCC(Nc2ccc(F)c(F)c2)C1 (stereo not given) | – | · | · | – | – | –
CCN(CC(=O)Nc1ccc(OC)cc1)C(=O)Cc1coc2cc(C)c(C)cc12 | – | · | · | – | 56 | ·
CC(C)c1ccc(CN2C(=O)c3ccccc3S2(=O)=O)cc1 | – | · | · | ? | – | –
CC(C)n1cc(CN2CCC(C(=O)Nc3cccc(-c4cccc(Cl)c4)c3)CC2)cn1 | – | · | · | – | – | –
CC(Nc1nc(-c2ccc3c(c2)NC(=O)CO3)cs1)c1ccccc1 (stereo not given) | – | – | – | 35.6 | – | –
CC(Oc1cc2oc(=O)cc(-c3ccccc3)c2cc1Cl)C(=O)NCC1CCC(C(=O)O)CC1 (stereo not given) | · | · | · | – | – | –
CCCCc1c(O)c2ccccc2n(CCCC)c1=O | – | – | – | – | 14 | –
O=C(NCCCN1CCOCC1)C(=O)NCCc1ccccc1 | – | – | – | – | – | –
Cc1c(C)c2ccc(OCC(=O)N(C)C)c(C)c2oc1=O | · | – | – | – | – | –
CCNC(=O)/C(C#N)=C/c1c(N2CCN(C)CC2)nc2c(C)cccn2c1=O | – | · | · | – | – | –
CCCCC(=O)NC(NC(=S)N1CCOCC1)C(Cl)(Cl)Cl (stereo not given) | – | – | – | – | – | –
CC(=O)c1c(C)[nH]c(C(=O)Nc2cccc(C)n2)c1C | – | · | · | – | 9.4 | –
COc1ccc(CCNC(=O)CCNC(=O)c2ccc([N+](=O)[O-])cc2)cc1 | – | · | · | – | – | –
O=[N+]([O-])c1ccc(N=Cc2sc3ccccc3c2O)cc1 | – | 105 | – | – | – | 37
CCOc1ccccc1Nc1nnc(SCC(=O)NC(=O)c2cccn2C)s1 | – | – | – | – | 16 | –
O=C(O)C1Sc2[nH]c(=O)sc2C2c3cc(Cl)ccc3OC(=O)C12 (stereo not given) | – | – | – | – | – | –
COc1ccc(/C=N/NC(=O)C2c3ccccc3-c3ccccc32)cc1 | – | – | – | – | – | –
CC(CN1C(C)CCCC1C)OC(=O)c1ccc(Cl)cc1 (stereo not given) | – | – | – | – | – | –
CC(=O)NC(Cc1cccc(C)c1)C(=O)NC1CCN(S(=O)(=O)c2ccccc2)CC1 (stereo not given) | – | · | · | – | 12.8 | –
O=C(Cc1n[nH]c(=O)[nH]c1=O)N/N=C/c1ccccc1O | – | – | – | – | – | ?
CC(C)(C)OC(=O)N1CC=C2C(C#N)=C(N)C(C#N)(C#N)[C@H](c3cccnc3)[C@H]2C1 | – | – | – | – | – | 17.6
C=CCNC(=O)/C(C#N)=C/c1c(N2CCN(c3ccccc3)CC2)nc2c(C)cccn2c1=O | – | · | · | – | – | 28
